Data taken from ChEMBL document CHEMBL1765029, “Synthesis and biological evaluation of estradiol linked pyrrolo[2,1-c][1,4]benzodiazepine (PBD) conjugates as potential anticancer agents” (2011).
Where a name gives a salt, the structure may show the parent alone. Activity calls are given as the source filed them. No cut-off for these calls is given here.

What was measured:
[1] = test system: ZR-75-1; assay: Cytotoxicity against human ZR-75-1 cells by sulforhodamine B method; format: functional
[2] = test system: A549; assay: Cytotoxicity against human A549 cells by sulforhodamine B method; format: functional
[3] = test system: A2780; assay: Cytotoxicity against human A2780 cells by sulforhodamine B method; format: functional
[4] = test system: HOP-62; assay: Cytotoxicity against human HOP62 cells by sulforhodamine B method; format: functional
[5] = test system: KB; assay: Cytotoxicity against human KB cells by sulforhodamine B method; format: functional
[6] = test system: SiHa; assay: Cytotoxicity against human SiHa cells by sulforhodamine B method; format: functional
[7] = Cytotoxicity against human Gurav cells by sulforhodamine B method; format: functional
[8] = test system: MCF7; assay: Cytotoxicity against human MCF7 cells by sulforhodamine B method; format: functional
[9] = test system: COLO 205; assay: Cytotoxicity against human COLO205 cells by sulforhodamine B method; format: functional
[10] = Cytotoxicity against human DWD cells by sulforhodamine B method; format: functional
[11] = test system: PC-3; assay: Cytotoxicity against human PC3 cells by sulforhodamine B method; format: functional
[12] = test system: MCF7; assay: Cytotoxicity against human MCF7 cells at 4 uM after 24 hrs by MTT assay; format: functional, cell-based
How it was run: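 MCF-7 cells seeded at 10,000 per well, incubated overnight, then treated at 4 µM for 24 h; DMSO control. Medium replaced with MTT, 2 h at 37 °C. Formazan solubilised in extraction buffer, absorbance read at 570 nm, expressed as percent viability.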

[13] = test system: MCF7; assay: Cell cycle arrest in human MCF7 cells assessed as accumulation at G0 phase using propidium iodide staining at 4 uM after 24 hrs by flow cytometry; format: functional
How it was run: (§1)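 MCF-7 cells (5 × 10⁵ per 60 mm dish) grown 24 h, then exposed to 4 µM compound for a further 24 h; DMSO-treated control. Cells trypsinised, fixed in ice-cold 70% ethanol at 4 °C for 30 min, RNase-treated (1 mg/mL, 37 °C, 30 min), stained with propidium iodide/citrate/Triton X-100. DNA content read on 20,000 events by flow cytometry; percent cells per phase reported.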

[14] = test system: MCF7; assay: Cell cycle arrest in human MCF7 cells assessed as accumulation at G1 phase using propidium iodide staining at 4 uM after 24 hrs by flow cytometry; format: functional; how it was run: as §1
[15] = test system: MCF7; assay: Cell cycle arrest in human MCF7 cells assessed as accumulation at S phase using propidium iodide staining at 4 uM after 24 hrs by flow cytometry; format: functional; how it was run: as §1
[16] = test system: MCF7; assay: Cell cycle arrest in human MCF7 cells assessed as accumulation at G2/M phase using propidium iodide staining at 4 uM after 24 hrs by flow cytometry; format: functional; how it was run: as §1
[17] = test system: MCF7; assay: Reduction in Cdk1 protein level in human MCF7 cells at 4 uM after 24 hrs by Western blot analysis; format: functional, cell-based
How it was run: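 MCF-7 cells (5 × 10⁵ per 60 mm dish) grown 24 h, then treated at 4 µM for 24 h. Lysis in ice-cold RIPA buffer with protease/phosphatase inhibitors; protein measured by Bradford. Fifty µg per lane resolved on 12% SDS-PAGE and transferred to PVDF. Blocked 2 h, primary antibody overnight at 4 °C, chemiluminescent detection; β-actin as loading control.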

Row | Compound | GI50 [1] [nM] | GI50 [2] [nM] | GI50 [3] [nM] | GI50 [4] [nM] | GI50 [5] [nM] | GI50 [6] [nM] | GI50 [7] [nM] | GI50 [8] [nM] | GI50 [9] [nM] | GI50 [10] [nM] | GI50 [11] [nM] | Activity [12] | Activity [13] [%] | Activity [14] [%] | Activity [15] [%] | Activity [16] [%] | Activity [17]
1 | COc1cc2c(cc1OCc1cn(CCCOc3ccc4c(c3)CC[C@@H]3[C@@H]4CC[C@]4(C)[C@@H](O)CC[C@@H]34)nn1)N=C[C@@H]1CCCN1C2=O | 190 | 180 | 170 | 1180 | 310 | 1140 | 170 | 120 | 170 | 160 | 190 | – | – | – | – | – | –
2 | COc1cc2c(cc1OCCCOc1ccc3c(c1)CC[C@@H]1[C@@H]3CC[C@]3(C)[C@@H](O)CC[C@@H]13)N=C[C@@H]1CC(F)(F)CN1C2=O | 180 | 2810 | 2100 | 2110 | 150 | 2810 | 2180 | 170 | 100 | 2040 | 2400 | – | – | – | – | – | –
3 | COc1cc2c(cc1OCc1cn(CCCOc3ccc4c(c3)CC[C@@H]3[C@@H]4CC[C@]4(C)[C@@H](O)CC[C@@H]34)nn1)N=C[C@@H]1CC(F)(F)CN1C2=O | 170 | 170 | 1270 | 180 | 190 | 1120 | 170 | 110 | 140 | 170 | 140 | – | – | – | – | – | –
4 | COc1cc2c(cc1OCCCN1CCN(CCCOc3ccc4c(c3)CC[C@@H]3[C@@H]4CC[C@]4(C)[C@@H](O)CC[C@@H]34)CC1)N=C[C@@H]1C[C@@H](F)CN1C2=O | < 100 | < 100 | < 100 | 110 | 120 | 150 | 110 | < 100 | 130 | 100 | < 100 | Active | 0.87 | 50.53 | 24.01 | 24.33 | –
5 | COc1cc2c(cc1OCCCN1CCN(CCCOc3ccc4c(c3)CC[C@@H]3[C@@H]4CC[C@]4(C)[C@@H](O)CC[C@@H]34)CC1)N=C[C@@H]1CCCN1C2=O | 120 | 120 | 1300 | 1140 | 190 | 130 | 140 | 110 | 130 | 120 | 140 | Active | 2.84 | 47.9 | 25.2 | 24.01 | –
6 | COc1cc2c(cc1OCCCCCOc1ccc3c(c1)CC[C@@H]1[C@@H]3CC[C@]3(C)[C@@H](O)CC[C@@H]13)N=C[C@@H]1CCCN1C2=O | 1190 | 2200 | 1190 | 2240 | 2130 | 2180 | 2040 | 170 | 190 | 180 | 2190 | – | – | – | – | – | –
7 | COc1cc2c(cc1OCCCCCOc1ccc3c(c1)CC[C@@H]1[C@@H]3CC[C@]3(C)[C@@H](O)CC[C@@H]13)N=C[C@@H]1CC(F)(F)CN1C2=O | 190 | 2810 | 2120 | 2110 | 140 | 2810 | 2190 | 170 | 200 | 2170 | 2420 | – | – | – | – | – | –
8 | COc1cc2c(cc1OCc1cn(CCCCCOc3ccc4c(c3)CC[C@@H]3[C@@H]4CC[C@]4(C)[C@@H](O)CC[C@@H]34)nn1)N=C[C@@H]1CC(F)(F)CN1C2=O | 180 | 170 | 1800 | 190 | 190 | 1210 | 190 | 110 | 160 | 180 | 170 | Active | 0.74 | 55 | 22.3 | 21.8 | –
9 | COc1cc2c(cc1OCCCCCN1CCN(CCCCCOc3ccc4c(c3)CC[C@@H]3[C@@H]4CC[C@]4(C)[C@@H](O)CC[C@@H]34)CC1)N=C[C@@H]1CC(F)(F)CN1C2=O | 120 | 130 | 160 | 170 | 810 | 190 | 150 | 140 | 170 | 1320 | 190 | – | – | – | – | – | –
10 | COc1cc2c(cc1OCCCOc1ccc3c(c1)CC[C@@H]1[C@@H]3CC[C@]3(C)[C@@H](O)CC[C@@H]13)N=C[C@@H]1CCCN1C2=O | 1190 | 2100 | 1190 | 2230 | 2110 | 2120 | 2050 | 170 | 160 | 170 | 2080 | – | – | – | – | – | –
11 | COc1cc2c(cc1OCCCCCN1CCN(CCCCCOc3ccc4c(c3)CC[C@@H]3[C@@H]4CC[C@]4(C)[C@@H](O)CC[C@@H]34)CC1)N=C[C@@H]1CCCN1C2=O | 170 | 160 | 1700 | 1170 | 190 | 170 | 190 | 140 | 1160 | 170 | 190 | – | – | – | – | – | –
12 | C[C@]12CC[C@@H]3c4ccc(O)cc4CC[C@H]3[C@@H]1CC[C@@H]2O [ESTRADIOL] | – | – | – | – | – | – | – | – | – | – | – | Active | 0.83 | 50 | 25.26 | 23.8 | Active
13 | COc1cc2c(cc1OCCCN1CCN(CCCOc3ccc4c(c3)CC[C@@H]3[C@@H]4CC[C@]4(C)[C@@H](O)CC[C@@H]34)CC1)N=C[C@@H]1CC(F)(F)CN1C2=O | 120 | 120 | 110 | 150 | 170 | 160 | 130 | < 100 | 140 | 100 | 130 | – | – | – | – | – | –
14 | COc1cc2c(cc1OCc1cn(CCCCCOc3ccc4c(c3)CC[C@@H]3[C@@H]4CC[C@]4(C)[C@@H](O)CC[C@@H]34)nn1)N=C[C@@H]1CCCN1C2=O | 110 | 190 | 170 | 1690 | 800 | 1170 | 180 | 140 | 170 | 170 | 190 | – | – | – | – | – | –
15 | COc1cc2c(cc1OCCCCCN1CCN(CCCCCOc3ccc4c(c3)CC[C@@H]3[C@@H]4CC[C@]4(C)[C@@H](O)CC[C@@H]34)CC1)N=C[C@@H]1C[C@@H](F)CN1C2=O | < 100 | 110 | 110 | 130 | 140 | 160 | 130 | 130 | 140 | 150 | 170 | – | – | – | – | – | –
16 | COc1cc2c(cc1OCCCCCOc1ccc3c(c1)CC[C@@H]1[C@@H]3CC[C@]3(C)[C@@H](O)CC[C@@H]13)N=C[C@@H]1C[C@@H](F)CN1C2=O | 170 | 180 | 190 | 190 | 2170 | 2310 | 180 | 150 | 170 | 1900 | 190 | – | – | – | – | – | –
17 | COc1cc2c(cc1OCCCOc1ccc3c(c1)CC[C@@H]1[C@@H]3CC[C@]3(C)[C@@H](O)CC[C@@H]13)N=C[C@@H]1C[C@@H](F)CN1C2=O | 140 | 180 | 170 | 180 | 2160 | 2120 | 190 | 140 | 160 | 1700 | 190 | – | – | – | – | – | –
18 | COc1cccc2c1C(=O)c1c(O)c3c(c(O)c1C2=O)C[C@@](O)(C(=O)CO)C[C@@H]3O[C@H]1C[C@H](N)[C@H](O)[C@H](C)O1 [DOXORUBICIN HYDROCHLORIDE] | – | – | 160 | 140 | 170 | 170 | 170 | 170 | 140 | 100 | – | – | – | – | – | – | –
